We go through four compounds from ChEMBL document CHEMBL1949565, “4-nitrobenzyloxycarbonyl derivatives of O(6)-benzylguanine as hypoxia-activated prodrug inhibitors of O(6)-alkylguanine-DNA alkyltransferase (AGT), which produces resistance to agents targeting the O-6 position of DNA guanine” (J Med Chem, 2011).

Data set [1] is described as follows: Prodrug activation assessed as formation of O6-benzylguanine in presence of Zn/EDTA. The method, boiled down: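 Each agent at 50 μM in 50 mM Tris-HCl, 10 mM EDTA, pH 7.0, was shaken briefly with about 4 mg/mL Zn dust at room temperature. After centrifugation, the supernatant was analysed by reverse-phase HPLC with UV detection at 280 nm.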
Data set [2] in a line: Prodrug activation assessed as formation of O6-benzylguanine under normoxic condition at 20 uM after 1 hr by HPLC analysis in presence of xanthine/xanthine oxidase. The method, boiled down: (§1)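 Test agent at 20 μM (from DMSO) in 100 mM potassium phosphate pH 7.4 at 37 °C, with either cytochrome P450 reductase plus 1 mM NADPH, or 0.16 units/mL xanthine oxidase plus 1 mM xanthine. Oxygen deficiency came from glucose oxidase/catalase with 10 mM glucose. Aerobic mixtures omitted glucose and were shaken as shallow layers in sealed flasks. Samples at 0 and 1 h were quenched with acetonitrile and analysed by HPLC.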

Data set [3] in a line: Prodrug activation assessed as formation of O6-benzylguanine under oxygen-deficient condition at 20 uM after 1 hr by HPLC analysis in presence of xanthine/xanthine oxidase. The method, boiled down: as §1
The nature of data set [4]: Prodrug activation assessed as formation of O6-benzylguanine under normoxic condition at 20 uM after 1 hr by HPLC analysis in presence of NADPH:CYP450 reductase. It is filed as ADME. The method, boiled down:
as §1

Data set [5] is described as follows: Prodrug activation assessed as formation of O6-benzylguanine under oxygen-deficient condition at 20 uM after 1 hr by HPLC analysis in presence of NADPH:CYP450 reductase. The class given is ADME. The method, boiled down: as §1
The species entered for data set [6] is Homo sapiens. Nature of the data set: Inhibition of human recombinant AGT assessed as prevention of O6-(2-chloroethyl)guanine and N1,O6-ethanoguanine-DNA adduct repair at 50 uM after 30 mins by fluorescence assay. The gist of the method: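 About 40 fmol purified recombinant human AGT in stabilization buffer (20 mM Tris-HCl, 1 mM EDTA, BSA 1 mg/mL, 0.1 mM DTT, L1210 DNA, pH 7.4) preincubated with inhibitor for 30 min at 37 °C. It was then incubated 30 min at 37 °C with L1210 DNA bearing O6-chloroethylguanine/N1,O6-ethanoguanine lesions (~50 fmol). Unrepaired lesions were converted to cross-links at 50 °C for 2–3 h. Cross-linking was read by Hoechst 33258 fluorescence before and after heat denaturation.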

The subject of data set [7] is DU-145. The data set is described as follows: Prodrug activation in human DU145 cells assessed as formation of O6-benzylguanine under normoxic condition at 20 uM after 3 hrs by HPLC analysis. The class given is cell-based. As to conditions: du-145, 3 h. The method, boiled down:
(§2)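 Cells at 10^7/mL with ~20 μM prodrug at 37 °C: EMT6 in DMEM with 10% FBS, DU145 in α-MEM with 10% FBS, each with 10 mM glucose. Normoxic suspensions were shaken as shallow layers in flasks. Oxygen-deficient incubations used sealed tubes with an extra 10 mM glucose, glucose oxidase 2 units/mL and catalase 120 units/mL. Samples at 0–3 h were acetonitrile-extracted and analysed by HPLC.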

The test system of data set [8] is EMT6. Nature of the data set: Prodrug activation in mouse EMT6 cells assessed as formation of O6-benzylguanine under normoxic condition at 20 uM after 3 hrs by HPLC analysis. The following applies: emt6, 3 h. It is filed as cell-based. The gist of the method:
as §2

Data set [9] has as its system EMT6. Nature of the data set: Prodrug activation in mouse EMT6 cells assessed as formation of O6-benzylguanine under oxygen-deficient condition at 20 uM after 3 hrs by HPLC analysis. The class given is cell-based. The following applies: emt6, 3 h. The method, boiled down:
as §2

The species named for data set [10] is Homo sapiens. The data set is described as follows: Inhibition of human recombinant AGT assessed as prevention of O6-(2-chloroethyl)guanine and N1,O6-ethanoguanine-DNA adduct repair at 0.1 uM after 30 mins by fluorescence assay. The method, boiled down: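 Purified recombinant human AGT (~40 fmol) in stabilization buffer (20 mM Tris-HCl, 1 mM EDTA, 1 mg/mL BSA, 0.1 mM DTT, 2 μg/mL L1210 DNA, pH 7.4) preincubated with inhibitor 30 min, 37 °C. Then added to L1210 DNA substrate treated with a chloroethylating hydrazine (~50 fmol lesions), 30 min, 37 °C. Heated 50 °C 2–3 h. Cross-links quantified by Hoechst 33258 fluorescence before/after heat denaturation. Inhibition derived from remaining cross-link precursors.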

For data set [11], the system named is DU-145. The data set is described as follows: Prodrug activation in human DU145 cells assessed as formation of O6-benzylguanine under oxygen-deficient condition at 20 uM after 3 hrs by HPLC analysis. The class given is cell-based. As to conditions: du-145, 3 h. The gist of the method:
as §2

Data set [12] relates to DU-145. Nature of the data set: Inhibition of AGT-mediated potentiation of laromustine-induced cytotoxicity in human DU145 cells at 40 uM pretreated for 6 hrs prior laromustine addition measured after 24 hrs incubation under normoxic condition by clonogenic assay. The class given is functional, cell-based. The method, boiled down:
(§3)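 DU145 monolayers seeded at 2.5 × 10^5 cells per flask and treated 3 days later. Pretreatment with prodrug for 6 h, then laromustine added in medium for 24 h at 37 °C; DMSO ≤ 0.05%. For oxygen deficiency, glucose oxidase 2 units/mL plus catalase 120 units/mL in high-glucose DMEM, with flasks nitrogen-flushed and sealed. Aerobic flasks were unsealed and lacked these enzymes. Colonies were crystal-violet stained after 10–14 days; plating in duplicate.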

Data set [13] concerns DU-145. The data set is described as follows: Inhibition of AGT-mediated potentiation of laromustine-induced cytotoxicity in human DU145 cells at 40 uM pretreated for 6 hrs prior laromustine addition measured after 24 hrs incubation under oxygen deficiency condition by clonogenic assay. The class given is functional, cell-based. The gist of the method: as §3

The source made the active and inactive calls. The calls are words filed in the database; no cut-off is given here. Where only a bound is given, the exact number is not on record here.

For the compound `O=C(Nc1nc(OCc2ccccc2)c2nc[nH]c2n1)OCc1ccc([N+](=O)[O-])cc1`, in data set [1], the Drug degradation is on record as 4 %molar. Moreover, the Drug metabolism was below 0.05 µM in data set [2]; 2.8 µM in data set [3]; below 0.05 µM in [4]; below 0.05 µM in data set [5]; “Not Active” in [7]; “Not Active” in data set [8]. For the same compound, the Drug metabolism result in data set [9] was “Active”. For the same compound, in data set [6], the inhibition (in general, the change of the read-out against control, counted positive when it falls) is below 1%.
Take `CC(OC(=O)Nc1nc(OCc2ccccc2)c2nc[nH]c2n1)c1ccc([N+](=O)[O-])cc1` (stereo unspecified): the Drug degradation in data set [1] was found to be 35.4 %molar. For the same compound, the Drug metabolism in data set [2] was below 0.05 µM; in [3], 11.6 µM; in data set [4] it was below 0.05 µM; in data set [5], 0.1 µM; in [7], “Not Active”; in data set [8], “Not Active”. Further, in data set [9], the Drug metabolism result is reported as “Active”. For the same compound, in [6], the inhibition is below 1%.
Regarding `Nc1nc(OCc2ccccc2)c2nc[nH]c2n1`, the inhibition in [10] was found to be 47%.
For the compound `CC(C)(OC(=O)Nc1nc(OCc2ccccc2)c2nc[nH]c2n1)c1ccc([N+](=O)[O-])cc1`, in data set [1], the Drug degradation is given as 54.8 %molar. In addition, the Drug metabolism in [2] is below 0.05 µM; in [3], 14.8 µM; in [4] it was 0.1 µM; in [5], 13.9 µM; in [7] it was “Not Active”; in data set [8] it was “Not Active”. Moreover, the Drug metabolism result in data set [11] and in data set [9] was “Active” in each case. For the same compound, the inhibition in [6] was below 1%. Also, in data set [12], the inhibition entry was “inactive”. Further, in data set [13], the inhibition result was “Active”.
